Data taken from ChEMBL document CHEMBL1212864, “Synthesis of novel 3,5-diaryl pyrazole derivatives using combinatorial chemistry as inhibitors of tyrosinase as well as potent anticancer, anti-inflammatory agents” (Bioorg Med Chem, 2010).

Experiments:
MCF7 [1] = experiment: Anticancer activity against human MCF7 cells at 10 uM after 24 hrs; format: functional
PC-3 [2] = experiment: Anticancer activity against human PC3 cells at 10 uM after 24 hrs; format: functional
HL-60 [3] = experiment: Anticancer activity against human HL60 cells at 10 uM after 24 hrs; format: functional
NCI-H460 [4] = experiment: Anticancer activity against human H460 cells at 10 uM after 24 hrs; format: functional
HCT-116 [5] = experiment: Anticancer activity against human HCT116 cells at 10 uM after 24 hrs; format: functional
THP-1 [6] = experiment: Antiinflammatory activity against human THP1 cells assessed as inhibition of LPS-induced TNFalpha release at 10 uM after 24 hrs; format: functional; details: THP-1, 24 h
Summary of the method: (§1)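 Human THP-1 cells were grown in RPMI 1640 with 10% FBS, penicillin and streptomycin, then differentiated with PMA. Test agents in 0.5% DMSO were preincubated with cells for 30 min at 37 °C before E. coli 0127:B8 LPS was added. Cytokine release was measured by the manufacturer's (BD Biosciences) method and expressed as percent inhibition versus control; IC50 values came from nonlinear regression.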

THP-1 [7] = experiment: Antiinflammatory activity against human THP1 cells assessed as inhibition of LPS-induced IL6 release at 10 uM after 24 hrs; format: functional; details: THP-1, 24 h; summary of the method: as §1
Tyrosinase [8] = molecular target: T1, Tyrosinase (Agaricus bisporus, UniProt O42713); experiment: Inhibition of mashroom tyrosinase
T1 sequence (O42713 whole entry): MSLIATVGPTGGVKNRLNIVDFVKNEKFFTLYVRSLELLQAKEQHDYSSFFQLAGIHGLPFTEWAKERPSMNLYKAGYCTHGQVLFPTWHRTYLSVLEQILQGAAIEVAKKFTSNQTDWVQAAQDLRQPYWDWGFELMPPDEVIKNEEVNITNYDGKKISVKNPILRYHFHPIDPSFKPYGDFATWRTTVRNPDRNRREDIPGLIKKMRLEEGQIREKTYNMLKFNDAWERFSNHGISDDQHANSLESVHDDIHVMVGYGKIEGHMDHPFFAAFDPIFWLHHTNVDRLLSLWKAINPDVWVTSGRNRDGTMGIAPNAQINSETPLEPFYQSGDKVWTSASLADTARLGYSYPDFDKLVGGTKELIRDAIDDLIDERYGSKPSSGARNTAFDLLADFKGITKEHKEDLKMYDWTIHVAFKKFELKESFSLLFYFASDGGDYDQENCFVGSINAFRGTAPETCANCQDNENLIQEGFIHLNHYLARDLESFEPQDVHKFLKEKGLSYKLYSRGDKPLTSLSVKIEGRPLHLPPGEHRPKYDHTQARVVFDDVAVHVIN
Summary of the method: (§2)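 Mushroom tyrosinase diphenolase activity (L-DOPA substrate) or monophenolase activity (L-tyrosine substrate) in 0.25 M phosphate buffer, pH 6.8, at 30 °C. Samples were first dissolved in DMSO. Dopachrome formation was followed spectrophotometrically at 475 nm.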

Tyrosinase [9] = molecular target: T1, Tyrosinase; experiment: Inhibition of mashroom tyrosinase assessed as oxidation of L-DOPA; summary of the method: as §2
MCF7 [10] = experiment: Anticancer activity against human MCF7 cells at 0.5 uM after 24 hrs; format: functional
PC-3 [11] = experiment: Anticancer activity against human PC3 cells at 0.5 uM after 24 hrs; format: functional
HL-60 [12] = experiment: Anticancer activity against human HL60 cells at 0.5 uM after 24 hrs; format: functional
NCI-H460 [13] = experiment: Anticancer activity against human H460 cells at 0.5 uM after 24 hrs; format: functional
HCT-116 [14] = experiment: Anticancer activity against human HCT116 cells at 0.5 uM after 24 hrs; format: functional
THP-1 [15] = experiment: Antiinflammatory activity against human THP1 cells assessed as inhibition of LPS-induced TNFalpha release at 1 uM after 24 hrs; format: functional; design: scale not given: the % may be the effect or the level left; summary of the method: as §1
THP-1 [16] = experiment: Antiinflammatory activity against human THP1 cells assessed as inhibition of LPS-induced IL6 release at 1 uM after 24 hrs; format: functional; design: scale not given: the % may be the effect or the level left; summary of the method: as §1
[17] = Cytotoxicity against […] at 1 uM; format: cell-based
Summary of the method: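 Cytotoxicity was measured with the CCK-8 kit in PMA-differentiated THP-1 cells at the same time as the LPS-induced cytokine release assay. Test agents were given in 0.5% DMSO with a 30 min preincubation at 37 °C before LPS.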

IC50 (Tyrosinase [8]) [µM]	Ki (Tyrosinase [8]) [µM]	IC50 (Tyrosinase [9]) [µM]	Ki (Tyrosinase [9]) [µM]	Structure (SMILES)	Activity (MCF7 [1]) [%]	Activity (PC-3 [2]) [%]	Activity (HL-60 [3]) [%]	Activity (NCI-H460 [4]) [%]	Activity (HCT-116 [5]) [%]	inhibition at 10 µM (THP-1 [6]) [%]	inhibition at 10 µM (THP-1 [7]) [%]	Activity (MCF7 [10]) [%]	Activity (PC-3 [11]) [%]	Activity (HL-60 [12]) [%]	Activity (NCI-H460 [13]) [%]	Activity (HCT-116 [14]) [%]	Activity (THP-1 [15]) [%]	Activity (THP-1 [16]) [%]	Activity [17] [%]
22.8	10.6	29.4	11.8	COc1cc(OC)c(C2CCN(C)C2CO)c(O)c1-c1cc(-c2ccccc2Cl)[nH]n1 (centres undefined)	63	69	67	69	73	24	47								
				COc1cc(OC)c(C2CCN(C)C2CO)c(O)c1-c1cc(-c2ccccc2Br)[nH]n1 (centres undefined)	55	51	62	53	61	19	39								
				COc1cc(OC)c(C2CCN(C)C2CO)c(O)c1-c1cc(-c2ccc(Cl)cc2Cl)[nH]n1 (centres undefined)	58	63	59	61	59	18	41								
17.8	9.85	21.5	14.6	COc1cc(OC)c(C2CCN(C)C2CO)c(O)c1-c1cc(-c2ccc([N+](=O)[O-])cc2Cl)[nH]n1 (centres undefined)	61	65	63	65	67	21	42								
				COc1cc(OC)c(C2CCN(C)C2CO)c(O)c1-c1cc(-c2ccccc2F)[nH]n1 (centres undefined)	15	21	19	23	19	0	11								
				COc1cc(OC)c(C2CCN(C)C2CO)c(O)c1-c1cc(-c2ccccc2C)[nH]n1 (centres undefined)	11	17	14	18	16	0	13								
				COc1ccccc1-c1cc(-c2c(OC)cc(OC)c(C3CCN(C)C3CO)c2O)n[nH]1 (centres undefined)	13	29	17	15	21	0	10								
1.75	0.84	2.84	0.96	COc1ccc(-c2cc(-c3c(OC)cc(OC)c(C4CCN(C)C4CO)c3O)n[nH]2)c(OC)c1 (centres undefined)	21	16	24	19	17	0	11								
				COc1cc(OC)c(C2CCN(C)C2CO)c(O)c1-c1cc(-c2cccc(Cl)c2)[nH]n1 (centres undefined)	59	67	61	55	63	11	35								
				COc1cc(OC)c(C2CCN(C)C2CO)c(O)c1-c1cc(-c2cccc(Br)c2)[nH]n1 (centres undefined)	65	58	52	61	59	13	43								
				COc1cc(OC)c(C2CCN(C)C2CO)c(O)c1-c1cc(-c2ccc(C)cc2)[nH]n1 (centres undefined)	17	11	21	13	19	0	10								
15.5	11.2	19.6	12.6	COc1cc(OC)c(C2CCN(C)C2CO)c(O)c1-c1cc(-c2ccc(F)cc2)[nH]n1 (centres undefined)	19	15	26	16	21	11	28								
				COc1ccc(-c2cc(-c3c(OC)cc(OC)c(C4CCN(C)C4CO)c3O)n[nH]2)cc1 (centres undefined)	15	22	19	13	16	0	12								
				COc1cc(OC)c(C2CCN(C)C2CO)c(O)c1-c1cc(-c2ccc(Cl)cc2)[nH]n1 (centres undefined)	61	65	63	58	55	16	35								
				COc1cc(OC)c(C2CCN(C)C2CO)c(O)c1-c1cc(-c2ccc(Br)cc2)[nH]n1 (centres undefined)	63	59	57	61	49	17	31								
				CN1CC[C@H](c2c(O)cc(O)c3c(=O)cc(-c4ccccc4Cl)oc23)[C@H](O)C1 [ALVOCIDIB]								74	77	72	78	87			
				C[C@@H]1C[C@H]2[C@@H]3CCC4=CC(=O)C=C[C@]4(C)[C@@]3(F)[C@@H](O)C[C@]2(C)[C@@]1(O)C(=O)CO [DEXAMETHASONE]													71	85	0
